According to ChEMBL document CHEMBL1143876, “Synthesis, analgesic, anti-inflammatory, and antimicrobial activity of some novel pyrimido[4,5-b]quinolin-4-ones” (2008):

Legend:
[1] = tested on: Rattus norvegicus; assay: Antiinflammatory activity against carrageenan-induced paw edema in Sprague-Dawley rat at 10 mg/kg, po after 2 hrs; format: functional
In short: (§1)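 Adult male rats, 150–180 g, six per group. Oral dose 1 h before 0.1 ml 1% carrageenin sc into the left hind footpad: test agents 15 mg/kg as suspension, indomethacin 10 mg/kg; vehicle 10% Tween 80. Paw volume by plethysmometer before injection, then hourly for 4 h. Edema % = (Vt−Vc)/Vc; inhibition % = (Ec−Et)/Ec. Potency taken relative to indomethacin. Means ± SE.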

[2] = tested on: Rattus norvegicus; assay: Antiinflammatory activity against carrageenan-induced paw edema in Sprague-Dawley rat at 10 mg/kg, po after 4 hrs; format: functional; in short: as §1
[3] = tested on: Rattus norvegicus; assay: Antiinflammatory activity against carrageenan-induced paw edema in Sprague-Dawley rat at 10 mg/kg, po after 1 hr; format: functional; in short: as §1
[4] = tested on: Rattus norvegicus; assay: Antiinflammatory activity against carrageenan-induced paw edema in Sprague-Dawley rat at 10 mg/kg, po after 3 hrs; format: functional; in short: as §1
[5] = tested on: Mus musculus; assay: Analgesic activity against acetic acid-induced abdominal constriction in Swiss albino mouse at 15 mg/kg, po after 20 mins by writhing test relative to acetylsalicylic acid; format: functional, Abdomen
In short: (§2)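 Mice of both sexes, 25–30 g, dosed orally in 10% v/v Tween 80 in water. Test agents were given at 15 mg/kg and acetylsalicylic acid at 100 mg/kg. 30 min later, 0.7% acetic acid (10 ml/kg) ip. Writhes counted over 20 min; six per group. % protection = (control mean − treated mean)/control mean ×100; means ± SE.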

[6] = tested on: Pseudomonas aeruginosa; assay: Antimicrobial activity against Pseudomonas aeruginosa at 50 ug/disk after 24 to 28 hrs; format: functional; conditions: read-out: IZ
In short: (§3)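 Agar disk diffusion: 5 mm paper disks loaded with 50 µg/disk in DMSO. Inhibition zones read after 24–28 h at 37 °C for bacteria, or 5 days at 28 °C for clinical Candida isolates grown on Sabouraud dextrose agar. Zone graded 6–10 mm slight, 11–15 mm moderate, >15 mm high. Reference disks: nalidixic acid 30 µg, nystatin 100 U.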

[7] = tested on: Nakaseomyces glabratus; assay: Antimicrobial activity against Candida glabrata at 50 ug/disk after 5 days; format: functional; conditions: 120 h, read-out: IZ; in short: as §3
[8] = tested on: Klebsiella pneumoniae; assay: Antimicrobial activity against Klebsiella pneumoniae; format: functional
In short: (§4)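 MIC found by disk diffusion using disks carrying varying amounts of compound per disk, in DMSO. Incubated 24–28 h at 37 °C for bacteria and 5 days at 28 °C for Candida. MIC given in µg/disk.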

[9] = tested on: Rattus norvegicus; assay: Antiinflammatory activity against carrageenan-induced paw edema in Sprague-Dawley rat at 15 mg/kg, po relative to indomethacin after 3 hrs; format: functional; in short: as §1
[10] = tested on: Rattus norvegicus; assay: Antiinflammatory activity against carrageenan-induced paw edema in Sprague-Dawley rat at 15 mg/kg, po after 1 hr; format: functional; in short: as §1
[11] = tested on: Staphylococcus aureus; assay: Antimicrobial activity against Staphylococcus aureus; format: functional; in short: as §4
[12] = tested on: Rattus norvegicus; assay: Antiinflammatory activity against carrageenan-induced paw edema in Sprague-Dawley rat at 15 mg/kg, po relative to indomethacin after 4 hrs; format: functional; in short: as §1
[13] = tested on: Mus musculus; assay: Analgesic activity in Swiss albino mouse assessed as reaction time at 15 mg/kg, po after 60 mins by hot plate test; format: functional
In short: (§5)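 Mice of both sexes, 25–30 g, on a hot plate at 53 ± 0.5 °C; reaction time taken to hind-paw lick or jump, 60 s cut-off. Baseline read before dosing. Oral dosing in 10% v/v Tween 80 in water: test agents 15 mg/kg, acetylsalicylic acid 100 mg/kg. Re-read at 15, 30, 60 and 90 min; means ± SE.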

[14] = tested on: Pseudomonas aeruginosa; assay: Antimicrobial activity against Pseudomonas aeruginosa; format: functional; in short: as §4
[15] = tested on: Rattus norvegicus; assay: Antiinflammatory activity against carrageenan-induced paw edema in Sprague-Dawley rat at 15 mg/kg, po relative to indomethacin after 1 hr; format: functional; in short: as §1
[16] = tested on: Staphylococcus aureus; assay: Antimicrobial activity against Staphylococcus aureus at 50 ug/disk after 24 to 28 hrs; format: functional; conditions: read-out: IZ; in short: as §3
[17] = tested on: Rattus norvegicus; assay: Antiinflammatory activity against carrageenan-induced paw edema in Sprague-Dawley rat at 15 mg/kg, po after 2 hrs; format: functional; in short: as §1
[18] = tested on: Klebsiella pneumoniae; assay: Antimicrobial activity against Klebsiella pneumoniae at 50 ug/disk after 24 to 28 hrs; format: functional; conditions: read-out: IZ; in short: as §3
[19] = tested on: Mus musculus; assay: Analgesic activity against acetic acid-induced abdominal constriction in Swiss albino mouse at 15 mg/kg, po after 20 mins by writhing test; format: functional, Abdomen; in short: as §2
[20] = tested on: Mus musculus; assay: Analgesic activity in Swiss albino mouse assessed as reaction time at 15 mg/kg, po after 90 mins by hot plate test; format: functional; in short: as §5
[21] = tested on: Escherichia coli; assay: Antimicrobial activity against Escherichia coli at 50 ug/disk after 24 to 28 hrs; format: functional; conditions: read-out: IZ; in short: as §3
[22] = tested on: Rattus norvegicus; assay: Antiinflammatory activity against carrageenan-induced paw edema in Sprague-Dawley rat at 15 mg/kg, po after 3 hrs; format: functional; in short: as §1
[23] = tested on: Rattus norvegicus; assay: Antiinflammatory activity against carrageenan-induced paw edema in Sprague-Dawley rat at 15 mg/kg, po relative to indomethacin after 2 hrs; format: functional; in short: as §1
[24] = tested on: Candida albicans; assay: Antimicrobial activity against Candida albicans at 50 ug/disk after 5 days; format: functional; conditions: 120 h, read-out: IZ; in short: as §3
[25] = tested on: Escherichia coli; assay: Antimicrobial activity against Escherichia coli; format: functional; in short: as §4
[26] = tested on: Mus musculus; assay: Analgesic activity in Swiss albino mouse assessed as reaction time at 15 mg/kg, po after 30 mins by hot plate test; format: functional; in short: as §5
[27] = tested on: Rattus norvegicus; assay: Antiinflammatory activity against carrageenan-induced paw edema in Sprague-Dawley rat at 15 mg/kg, po after 4 hrs; format: functional; in short: as §1
[28] = tested on: Candida albicans; assay: Antimicrobial activity against Candida albicans; format: functional; in short: as §4

SMILES | Activity [5] [%] | zone of inhibition at 50 µg/disc [6] [mm] | zone of inhibition at 50 µg/disc [7] [mm] | MIC [8] [µg] | inhibition in vivo at 15 mg/kg [9] [%] | inhibition in vivo at 15 mg/kg [10] [%] | MIC [11] [µg] | inhibition in vivo at 15 mg/kg [12] [%] | Time [13] [s] | MIC [14] [µg] | inhibition in vivo at 15 mg/kg [15] [%] | zone of inhibition at 50 µg/disc [16] [mm] | inhibition in vivo at 15 mg/kg [17] [%] | zone of inhibition at 50 µg/disc [18] [mm] | Activity [19] [%] | Time [20] [s] | zone of inhibition at 50 µg/disc [21] [mm] | inhibition in vivo at 15 mg/kg [22] [%] | MIC [25] [µg] | Time [26] [s] | also measured
COc1ccc2c(c1)c(CC(=O)O)c(C)n2C(=O)c1ccc(Cl)cc1 [INDOMETHACIN] | – | – | – | – | – | – | – | – | – | – | – | – | – | – | – | – | – | – | – | – | inhibition in vivo at 10 mg/kg [1]: 58.2%; inhibition in vivo at 10 mg/kg [2]: 46.4%; inhibition in vivo at 10 mg/kg [3]: 56.9%; inhibition in vivo at 10 mg/kg [4]: 42.6%
Cc1cc(C)n(-c2nc3nc4c(c(-c5ccccc5)c3c(=O)[nH]2)CCCC4)n1 | 114.51 | 22 | 9 | 30 | 0.1 | 10.5 | 30 | 1.7 | 10.15 | 30 | 14.5 | 21 | 0.9 | 20 | 59.2 | 11.5 | 19 | 0.1 | 30 | 8.93 | inhibition in vivo at 15 mg/kg [23]: 1.5%; zone of inhibition at 50 µg/disc [24]: 9 mm; inhibition in vivo at 15 mg/kg [27]: 0.8%
O=c1[nH]c(=S)[nH]c2nc3c(c(-c4ccccc4)c12)CCCC3 | 68.47 | 15 | – | – | – | – | – | – | 10.98 | – | – | 13 | – | 14 | 35.4 | 11.12 | 12 | – | – | 8.65 | –
CC(=O)NNc1nc2nc3c(c(-c4ccccc4)c2c(=O)[nH]1)CCCC3 | 116.83 | 22 | 16 | 20 | 55.9 | 25.9 | 20 | 46.9 | 8.06 | 20 | 45.5 | 19 | 22.8 | 18 | 60.4 | 9.22 | 20 | 23.9 | 20 | 8.62 | inhibition in vivo at 15 mg/kg [23]: 39.2%; MIC [28]: 50 µg; zone of inhibition at 50 µg/disc [24]: 17 mm; inhibition in vivo at 15 mg/kg [27]: 21.8%
Cc1n[nH]c2nc3nc4c(c(-c5ccccc5)c3c(=O)n12)CCCC4 | 11.2 | 21 | 13 | 20 | – | – | 20 | – | 8.8 | 20 | – | 21 | – | 20 | 5.8 | 10.4 | 20 | – | 20 | 8.68 | MIC [28]: 50 µg; zone of inhibition at 50 µg/disc [24]: 18 mm
NNc1nc2nc3c(c(-c4ccccc4)c2c(=O)[nH]1)CCCC3 | 102.32 | 15 | – | – | 51.1 | 30.5 | – | 40.1 | 10.61 | – | 53.5 | 11 | 20.8 | 13 | 52.9 | 12 | 13 | 21.8 | – | 7.54 | inhibition in vivo at 15 mg/kg [23]: 35.7%; inhibition in vivo at 15 mg/kg [27]: 18.6%
O=c1c2c(-c3ccccc3)c3c(nc2nc2[nH]nnn12)CCCC3 | 27.07 | 22 | – | 30 | – | – | 30 | – | 10.78 | 30 | – | 17 | – | 16 | 14 | 10.08 | 18 | – | 30 | 9.16 | –
Nn1c(-c2ccccc2)cn2c(=O)c3c(-c4ccccc4)c4c(nc3nc12)CCCC4 | 71.76 | 23 | – | 20 | – | – | 20 | – | 11.41 | 20 | – | 19 | – | 22 | 37.1 | 10.67 | 21 | – | 20 | 9.42 | –
